In brackets after ≈: the same amount, converted by molar mass.
Key:
Stearoyl-CoA desaturase [1] = target: T1, Stearoyl-CoA desaturase (Homo sapiens, UniProt O00767); assay: Inhibition of SCD1 in HEK293A cell microsomes assessed as reduction in conversion of [14C]stearic acid to [14C]oleic acid after 30 mins; parameters: species or system HEK293-A, Microsome
T1 sequence (O00767 whole entry): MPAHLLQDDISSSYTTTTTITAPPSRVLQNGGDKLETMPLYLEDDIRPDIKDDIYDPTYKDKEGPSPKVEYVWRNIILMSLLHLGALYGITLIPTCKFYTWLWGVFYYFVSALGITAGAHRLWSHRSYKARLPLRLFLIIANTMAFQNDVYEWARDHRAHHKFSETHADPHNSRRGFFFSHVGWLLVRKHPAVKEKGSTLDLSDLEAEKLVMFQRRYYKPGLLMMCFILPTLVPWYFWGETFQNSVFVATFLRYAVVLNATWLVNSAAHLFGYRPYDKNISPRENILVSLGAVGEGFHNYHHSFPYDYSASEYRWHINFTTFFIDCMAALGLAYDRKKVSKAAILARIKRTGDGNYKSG

Stearoyl-CoA desaturase [2] = target: T1, Stearoyl-CoA desaturase; assay: Inhibition of human SCD1 expressed in HEK293A cells assessed as reduction in conversion of [14C]stearic acid to [14C]oleic acid after 30 mins; type: cell-based, HEK293-A
Method in brief: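 293A cells stably expressing human SCD1 (G418-selected) grown to confluence in DMEM + 10% FBS. Cells preincubated with compound 30 min, then given 0.1 µCi [14C]stearate for 4 h. Lipids saponified in KOH, separated by AgNO3-TLC, and the [14C]oleate/[14C]stearate ratio used as activity. IC50 derived from this read-out.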

Acyl-CoA desaturase 1 = target: T2, Acyl-CoA desaturase 1 (Mus musculus, UniProt P13516); assay: Inhibition of SCD1 in mouse microsome assessed as reduction in conversion of [14C]stearic acid to [14C]oleic acid after 30 mins; type: microsomes
T2 sequence (P13516 whole entry): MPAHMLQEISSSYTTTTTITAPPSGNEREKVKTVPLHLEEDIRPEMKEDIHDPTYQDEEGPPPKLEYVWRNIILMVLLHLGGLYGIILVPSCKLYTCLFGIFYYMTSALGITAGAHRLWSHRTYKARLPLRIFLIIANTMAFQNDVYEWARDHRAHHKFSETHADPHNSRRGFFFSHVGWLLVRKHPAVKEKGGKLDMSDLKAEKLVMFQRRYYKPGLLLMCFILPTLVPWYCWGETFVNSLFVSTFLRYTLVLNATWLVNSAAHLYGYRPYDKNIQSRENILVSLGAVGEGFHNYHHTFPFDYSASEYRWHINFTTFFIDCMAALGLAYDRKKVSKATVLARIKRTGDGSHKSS

Mus musculus = assay: Inhibition of liver SCD1 activity in po dosed db/db mouse assessed as reduction in conversion of [14C]stearic acid to [14C]oleic acid; type: functional; settings: read-out: ID50 (the source's name)
Method in brief: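 Seven-week-old male db/db mice dosed by oral gavage 2 h before i.p. [14C]stearate (100 µCi/kg in saline with 2% BSA). Livers harvested 1 h later and homogenized in cold PBS. Saponified homogenate analyzed by AgNO3-TLC for the [14C]oleate/[14C]stearate ratio. ID50 is the dose giving 50% inhibition.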

[3] = Aqueous solubility of the compound at acidic JP-1 solution of pH 1.2 by HPLC analysis; type: physicochemical
Method in brief: (§1)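 Solubility measured in purchased aqueous acidic JP-1 (pH 1.2) or neutral JP-2 (pH 6.8) media. Samples analyzed by HPLC, with UV peak area compared to a calibration standard of 250 µM compound in CH3CN/water 1:1. Means of at least two experiments.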

Stearoyl-CoA desaturase [4] = target: T1, Stearoyl-CoA desaturase; assay: Inhibition of human SCD1
Method in brief: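 Microsomes from 293A cells as the human SCD1 source, preincubated with compound for 10 min at room temperature. Reaction run 60 min at 37 °C in pH 7.4 phosphate buffer with ATP 1 mM, NADH 1.25 mM, CoA and [14C] stearate. Product saponified and separated on AgNO3-TLC. Activity is the [14C] oleate/stearate ratio. IC50 by linear regression; mean of ≥2 experiments.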

[5] = Aqueous solubility of the compound at neutral JP-2 solution of pH 6.8 by HPLC analysis; type: physicochemical; method in brief: as §1
[6] = Cmax in C57BL/6J mouse at 20 mg/kg, po up to 8 hrs; type: ADME, organism-based; parameters: dose 20 mg/kg, route oral; settings: in vivo
Method in brief: (§2)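 Oral gavage via intubation tube at 20 mg/kg in propylene glycol/Tween 4:1, n = 3 C57BL/6J mice. Plasma sampled up to 8 h after dosing. Values are arithmetic means of at least two experiments.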

[7] = Half life in C57BL/6J mouse at 20 mg/kg, po; type: ADME, organism-based; parameters: dose 20 mg/kg, route oral; settings: in vivo; method in brief: as §2
[8] = Tmax in C57BL/6J mouse at 20 mg/kg, po; type: ADME, organism-based; parameters: dose 20 mg/kg, route oral; settings: in vivo; method in brief: as §2
[9] = AUC (0 to 8 hrs) in C57BL/6J mouse at 20 mg/kg, po; type: ADME, organism-based; parameters: time < 8 hr, dose 20 mg/kg, route oral; settings: plasma; method in brief: as §2

IC50 (Stearoyl-CoA desaturase [1]) [nM]	IC50 (Stearoyl-CoA desaturase [2]) [nM]	IC50 (Acyl-CoA desaturase 1) [nM]	solubility [3] [µM]	IC50 (Stearoyl-CoA desaturase [4]) [nM]	solubility [5] [µM]	Cmax [6] [ng/mL]	half-life [7] [min]	Tmax [8] [min]	AUC(0-t) at 8 h [9] [ng·h/mL]	SMILES	ED50 (Mus musculus) [mg/kg]
27	76	10	–	–	–	–	–	–	–	O=C(NCCc1cccnc1)c1ccc(N2CCC3(CCc4ccccc4O3)CC2)nn1	5
0.03	–	0.06	88 (≈ 44.7 µg/mL)	0.03	< 0.5	–	–	–	–	FC(F)(F)c1cccc2c1CCC1(CCN(c3ccc(-c4nnc(Cc5cccnc5)o4)nn3)CC1)O2	0.4
0.2	0.7	0.2	91 (≈ 41.4 µg/mL)	–	< 0.5	1100	36	48	2100	Cc1cccc2c1CCC1(CCN(c3ccc(-c4nnc(Cc5cccnc5)o4)nn3)CC1)O2	1
1	4	2	92 (≈ 40.5 µg/mL)	–	4.2 (≈ 1.85 µg/mL)	1300	48	60	2400	c1cncc(Cc2nnc(-c3ccc(N4CCC5(CCc6ccccc6O5)CC4)nn3)o2)c1	2
